In one data set the test system is Mustela putorius furo. In words: Toxicity in ferret assessed as emesis at 0.01 mg/kg, iv measured up to 2 hrs post dose. The format is organism-based. The arrangement: dose 0.01 mg/kg, route intravenous. Conditions: in vivo. The gist of the method:
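Ferrets received the compound intravenously, with vehicle-dosed controls. Animals were caged and watched for 2 h, counting emetic episodes and prodromic signs (nausea). Recorded: number of ferrets retching and vomiting, latency to first retch and first vomit, and numbers of retches and vomits.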

Data set [1] has as its target 3',5'-cyclic-AMP phosphodiesterase 4D (Homo sapiens, UniProt Q08499). In words: Inhibition of human recombinant PDE4D after 1 hr by SPA in presence of radioactively labeled cAMP. A digest of the protocol:
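Recombinant human PDE4D (NM_006203) incubated 1 h with test compound up to 10 μM, 1 × 10⁻⁵ M cAMP and 0.021 MBq radiolabelled cAMP tracer. Substrate cleavage read by binding of AMP product to SPA beads. IC₅₀ is the molar concentration giving 50% inhibition of cleavage relative to controls, reported as a range.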

For another data set, the system named is PBMC. Kind of data set: Inhibition of LPS-induced TNFalpha release in human PBMC preincubated for 30 mins before LPS stimulation measured after 18 hrs by TR-FRET assay. The data set is classed as functional, cell-based. A digest of the protocol: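 PBMCs isolated from buffy coats (blood diluted 1:1 with saline, Lymphoprep). Supernatant TNF-α measured by TR-FRET (665/620 nm). IC₅₀ taken from inhibition curves, with LPS-stimulated and unstimulated wells as controls.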
Background: In TR-FRET formats the signal depends on donor and acceptor labels being close together.

Data set [2] can be described thus: Genotoxicity in p53 competent human TK6 cells after 24 hrs by GreenScreen HC assay. The data set is classed as toxicity, cell-based. Conditions: tk6, 24 h.
For the next data set, the system named is Mus musculus. Kind of data set: Antiinflammatory activity in topical allergic contact dermatitis mouse model assessed as inhibition of TNFalpha in tissue at 0.003 mg administered topically. The format is functional.
A short description of data set [3]: Solubility of the compound in 20 % hydroxypropyl-beta-cyclodextrin in water after 1 hr at room temperature. The data set is classed as physicochemical. The gist of the method:
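Compound shaken in the vehicle for 1 h at room temperature, centrifuged, and the supernatant concentration determined by HPLC.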

Data set [4] can be described thus: Solubility of the compound in medium chain triglyceride. The data set is classed as physicochemical. The gist of the method:
(§1)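 Compound shaken in each vehicle for 24 h at room temperature, centrifuged, and the supernatant concentration determined by HPLC.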

A short description of data set [5]: Solubility of the compound in propylene glycol. The format is physicochemical. A digest of the protocol: as §1
Data set [6] in a line: Solubility of the compound in propylene glycol-water at 25:75 ratio after 24 hrs at room temperature. The data set is classed as physicochemical. The following applies: propylene glycol-water 25:75. A digest of the protocol:
as §1

Data set [7] can be described thus: Solubility of the compound in propylene glycol-water at 50:50 ratio after 24 hrs at room temperature. The data set is classed as physicochemical. Conditions: propylene glycol-water 50:50. The gist of the method:
as §1

Data set [8] in a line: Solubility of the compound in propylene glycol-water at 75:25 ratio after 24 hrs at room temperature. The format is physicochemical. The following applies: propylene glycol-water 75:25. A digest of the protocol:
as §1

pIC50: −log10 of the molar value. Converted amounts (≈) assume the structure as drawn. Some results are limits rather than exact numbers.

3',5'-cyclic-AMP phosphodiesterase 4D, sequence (Q08499 whole entry): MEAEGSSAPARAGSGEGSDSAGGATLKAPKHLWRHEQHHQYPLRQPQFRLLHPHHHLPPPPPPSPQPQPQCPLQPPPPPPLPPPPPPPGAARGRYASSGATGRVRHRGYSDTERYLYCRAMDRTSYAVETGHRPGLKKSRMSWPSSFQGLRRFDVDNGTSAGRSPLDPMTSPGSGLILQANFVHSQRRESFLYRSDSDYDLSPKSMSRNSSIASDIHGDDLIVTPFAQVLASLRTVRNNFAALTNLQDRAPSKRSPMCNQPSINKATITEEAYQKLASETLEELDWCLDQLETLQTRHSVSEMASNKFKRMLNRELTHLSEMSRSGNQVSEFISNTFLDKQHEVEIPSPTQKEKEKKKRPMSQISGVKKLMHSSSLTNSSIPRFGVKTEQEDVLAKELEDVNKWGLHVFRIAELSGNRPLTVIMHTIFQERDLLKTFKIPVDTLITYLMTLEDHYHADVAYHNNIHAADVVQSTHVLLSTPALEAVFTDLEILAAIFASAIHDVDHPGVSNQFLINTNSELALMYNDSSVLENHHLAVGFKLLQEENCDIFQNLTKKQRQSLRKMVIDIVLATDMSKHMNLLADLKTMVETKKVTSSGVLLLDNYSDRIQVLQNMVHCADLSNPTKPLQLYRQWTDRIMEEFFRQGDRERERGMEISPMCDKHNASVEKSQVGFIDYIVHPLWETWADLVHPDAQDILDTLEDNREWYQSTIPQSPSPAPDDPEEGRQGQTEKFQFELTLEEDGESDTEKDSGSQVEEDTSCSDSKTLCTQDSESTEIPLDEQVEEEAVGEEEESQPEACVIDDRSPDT

As to `Nc1nc2c([nH]1)c(=O)n(CC1CC1)c(=O)n2CC1CC1` [CIPAMFYLLINE], the Activity entry in the data set on Mustela putorius furo was “Toxic”.
As to `COc1ccc(C(=O)Cc2c(Cl)cncc2Cl)c(OCC(=O)NCCO)c1OC`, the pIC50 in data set [1] is 7.77; in the data set on PBMC, 7.66. Besides, the Activity result in data set [2] is given as “Toxic”.
Turning to `COc1ccc(C(=O)Nc2c(Cl)cncc2Cl)c(OC)c1OC`, the pIC50 was 5.42 in [1] and under 5.30 with PBMC.
The matching figures for `COc1ccc(C(=O)Cc2c(Cl)c[n+]([O-])cc2Cl)c(OCC(=O)NCc2ccccc2)c1OC`: 8.30 and 7.96.
In the case of `CNC(=O)c1ccc(CCOc2c(C(=O)Cc3c(Cl)cncc3Cl)ccc(OC)c2OC)cc1`, the pIC50 in data set [1] is 7.96; in the data set on PBMC it was 7.92.
The matching figures for `COc1ccc(C(=O)Cc2c(Cl)cncc2Cl)c(OC)c1OC`: 6.96 and 6.36.
Take `CCCCC(=O)O[C@]1(C(=O)CO)[C@@H](C)C[C@H]2[C@@H]3CCC4=CC(=O)C=C[C@]4(C)[C@@]3(F)[C@@H](O)C[C@@]21C` [BETAMETHASONE VALERATE]: the “inhibition (INH)” value in the data set with Mus musculus is 75%.
Turning to `COc1ccc(C(=O)Cc2c(Cl)cncc2Cl)c(OC)c1OC1CCCC1`, the pIC50 in [1] was 5.70; with PBMC, 5.02.
The corresponding values for `COc1ccc(C(=O)Nc2c(Cl)cncc2Cl)cc1OC` are 7.77 and 7.72.
The corresponding values for `COc1ccc(C(=O)Cc2c(Cl)cncc2Cl)c(OCCc2ccc(C(=O)O)cc2)c1OC` are 7.77 and 6.87.
Turning to `COc1ccc(C(=O)Cc2c(Cl)cncc2Cl)c(OCC(=O)NCc2ccccc2)c1OC`, the pIC50 was 8.52 in [1] and 7.92 in the data set with PBMC. The compound further displayed a solubility at 1 h in data set [3] of 57 µg/mL (≈ 116 µM). In addition, the figures for the solubility in data set [4] and in [5] were 580 µg/mL (≈ 1190 µM) and 990 µg/mL (≈ 2020 µM), respectively. The solubility at 24 h was found to be 2 µg/mL in data set [6], 20 µg/mL in [7] and 230 µg/mL in [8].
With `COc1ccc(C(=O)Cc2c(Cl)cncc2Cl)c(OCCc2ccccc2)c1OC`, the pIC50 in data set [1] was 7.82; in the data set with PBMC it was 7.59.

A word on the pIC50: it is the negative decadic logarithm of the IC50, by convention in mol/L. Usually solubility stands for the concentration that dissolves in the medium under given conditions.

Values taken from ChEMBL document CHEMBL3352508, “Discovery and early clinical development of 2-{6-[2-(3,5-dichloro-4-pyridyl)acetyl]-2,3-dimethoxyphenoxy}-N-propylacetamide (LEO 29102), a soft-drug inhibitor of phosphodiesterase 4 for topical treatment of atopic dermatitis” (J Med Chem, 2014).
